The text below walks through data of ChEMBL document CHEMBL1649438, “Activities of ceftobiprole and other cephalosporins against extracellular and intracellular (THP-1 macrophages and keratinocytes) forms of methicillin-susceptible and methicillin-resistant Staphylococcus aureus” (Antimicrob Agents Chemother, 2009).

Each structure is given as a SMILES string. Values after ≈ are worked out from the molar mass of the structure shown.

In assay [1] the test system is Staphylococcus aureus. The experiment in a line: Antimicrobial activity against Panton-valentine leucocidin-positive community-acquired methicillin-resistant Staphylococcus aureus N4090440 infected in human THP-1 cells assessed as change in bacterial count after 24 hrs at pH 5.5. The class given is functional, organism-based. The conditions noted are these: N4090440, THP-1, 24 h. In short, it runs like this: (§1)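 THP-1 human macrophages infected with S. aureus (postphagocytosis inoculum 1.5 × 10^6 to 3.0 × 10^6 CFU/mg cell protein), then incubated 24 h with increasing extracellular antibiotic concentrations. Change in log10 CFU/mg cell protein from the postphagocytosis inoculum, n = 3. Hill function fitted on log-transformed data. Low-concentration value (E0) and high-concentration value (Emax) are extrapolated. Where a pH is given, concentrations are expressed as multiples of the broth MIC at that pH.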

The subject of assay [2] is Staphylococcus aureus. The experiment in a line: Antimicrobial activity against Panton-valentine leucocidin-positive community-acquired methicillin-resistant Staphylococcus aureus STA 44 infected in human THP-1 cells assessed as bacterial count per mg of cell protein at high extracellular compound concentration after 24 hrs at pH 5.5. The class given is functional. In short, it runs like this:
as §1

For assay [3], the system named is Staphylococcus aureus. Nature of the assay: Antimicrobial activity against Panton-valentine leucocidin-positive community-acquired methicillin-resistant Staphylococcus aureus isolate MEH2225605 infected in human THP-1 cells assessed as bacterial count per mg of cell protein at high extracellular compound concentration after 24 hrs at pH 5.5. The class given is functional. In short, it runs like this: as §1

The subject of assay [4] is Staphylococcus aureus. The experiment in a line: Antimicrobial activity against Panton-valentine leucocidin-positive community-acquired methicillin-resistant Staphylococcus aureus N4090440 infected in human THP-1 cells assessed as bacterial count per mg of cell protein at high extracellular compound concentration after 24 hrs. Type of assay: functional. In outline: as §1

The test system of assay [5] is Staphylococcus aureus. Nature of the assay: Antimicrobial activity against Panton-valentine leucocidin-positive community-acquired methicillin-resistant Staphylococcus aureus isolate MEH2225605 infected in human THP-1 cells assessed as change in bacterial count after 24 hrs. The conditions noted are these: isolate MEH2225605, THP-1, 24 h. The class given is functional, organism-based. In outline:
as §1

In assay [6] the test system is Staphylococcus aureus. The experiment in a line: Bacteriostatic activity against methicillin-susceptible Staphylococcus aureus […] infected in human THP-1 cells assessed as change in bacterial count after 24 hrs at pH 5.5. The class given is functional. In short, it runs like this: (§2)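 Human THP-1 macrophage-like cells were infected with S. aureus to a postphagocytosis inoculum of 1.5 × 10^6 to 3.0 × 10^6 CFU/mg cell protein. Cells were then exposed 24 h to increasing extracellular antibiotic concentrations. Response was the log10 CFU change per mg protein from the postphagocytosis inoculum, n = 3. A Hill function was fitted on log-transformed axes. E0 and Emax were extrapolated to infinitely low and high concentrations. Cs was read by graphical interpolation. Concentrations were expressed as multiples of the broth MIC at pH 5.5 or pH 7.4.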

Assay [7] has as its system Staphylococcus aureus. Nature of the assay: Antimicrobial activity against methicillin-susceptible Staphylococcus aureus NRS52 infected in human THP-1 cells assessed as bacterial count per mg of cell protein at high extracellular compound concentration after 24 hrs at pH 7.4. The class given is functional. In short, it runs like this: as §2
In assay [8] the test system is Staphylococcus aureus. Nature of the assay: Antimicrobial activity against methicillin-susceptible Staphylococcus aureus NRS52 infected in human THP-1 cells assessed as bacterial count per mg of cell protein at low extracellular compound concentration after 24 hrs. The class given is functional. In short, it runs like this:
as §2

Assay [9] relates to Staphylococcus aureus. The experiment in a line: Antimicrobial activity against hospital-acquired vancomycin-intermediate Staphylococcus aureus NRS126 infected in human THP-1 cells assessed as bacterial count per mg of cell protein at low extracellular compound concentration after 24 hrs at pH 7.4. Type of assay: functional. In outline: (§3)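 THP-1 macrophages infected as described previously, with a postphagocytosis inoculum of 1.5 × 10⁶ to 3.0 × 10⁶ CFU/mg cell protein. Cells were exposed 24 h to increasing extracellular antibiotic concentrations. Response is the change in log10 CFU/mg protein from the inoculum (n = 3), fitted to a Hill function. E0 and Emax were extrapolated to infinitely low and high concentrations. EC50 and static concentration (graphical interpolation) are expressed as multiples of the broth MIC at pH 5.5 or 7.4.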

The subject of assay [10] is Staphylococcus aureus. The experiment in a line: Antimicrobial activity against hospital-acquired vancomycin-intermediate Staphylococcus aureus NRS18 infected in human THP-1 cells assessed as change in bacterial count after 24 hrs at pH 5.5. Type of assay: functional, organism-based. The conditions noted are these: NRS18, THP-1, 24 h. In short, it runs like this:
as §3

Assay [11] relates to Staphylococcus aureus. Nature of the assay: Antimicrobial activity against hospital-acquired vancomycin-intermediate Staphylococcus aureus NRS126 infected in human THP-1 cells assessed as bacterial count per mg of cell protein at high extracellular compound concentration after 24 hrs at pH 7.4. Type of assay: functional. In outline:
as §3

In assay [12] the test system is Staphylococcus aureus. The experiment in a line: Antimicrobial activity against hospital-acquired methicillin-resistant Staphylococcus aureus […] infected in human THP-1 cells assessed as bacterial count per mg of cell protein at high extracellular compound concentration after 24 hrs. Type of assay: functional. In short, it runs like this:
as §3

Assay [13] concerns Staphylococcus aureus. The experiment in a line: Antimicrobial activity against Panton-valentine leucocidin-positive community-acquired methicillin-resistant Staphylococcus aureus N4042228 infected in human THP-1 cells assessed as bacterial count per mg of cell protein at high extracellular compound concentration after 24 hrs at pH 5.5. The class given is functional. In outline: as §1

The subject of assay [14] is Staphylococcus aureus. The experiment in a line: Antimicrobial activity against hospital-acquired vancomycin-resistant Staphylococcus aureus VRS1 infected in human THP-1 cells assessed as bacterial count per mg of cell protein at low extracellular compound concentration after 24 hrs. Type of assay: functional. In short, it runs like this: as §3
Assay [15] concerns Staphylococcus aureus. The experiment in a line: Antimicrobial activity against Panton-valentine leucocidin-positive community-acquired methicillin-resistant Staphylococcus aureus STA 228 infected in human THP-1 cells assessed as bacterial count per mg of cell protein at high extracellular compound concentration after 24 hrs at pH 5.5. The class given is functional. In outline: as §1

Assay [16] has as its system Staphylococcus aureus. Nature of the assay: Antimicrobial activity against hospital-acquired vancomycin-intermediate Staphylococcus aureus NRS18 infected in human THP-1 cells assessed as change in bacterial count after 24 hrs at pH 7.4. The class given is functional, organism-based. The conditions noted are these: NRS18, THP-1, 24 h. In outline:
as §3

Assay [17] deals with Staphylococcus aureus. The experiment in a line: Antimicrobial activity against hospital-acquired vancomycin-intermediate Staphylococcus aureus NRS126 infected in human THP-1 cells assessed as bacterial count per mg of cell protein at high extracellular compound concentration after 24 hrs. Type of assay: functional. In outline:
as §2

Assay [18] deals with Staphylococcus aureus. The experiment in a line: Bacteriostatic activity against methicillin-susceptible Staphylococcus aureus ATCC 11632 infected in human THP-1 cells assessed as change in bacterial count after 24 hrs at pH 5.5. The class given is functional. In short, it runs like this: as §2
The test system of assay [19] is Staphylococcus aureus. The experiment in a line: Antimicrobial activity against hospital-acquired vancomycin-resistant Staphylococcus aureus VRS1 infected in human THP-1 cells assessed as change in bacterial count after 24 hrs at pH 7.4. The conditions noted are these: VRS1, THP-1, 24 h. Type of assay: functional, cell-based. In outline:
as §3

Assay [20] concerns Staphylococcus aureus. The experiment in a line: Antimicrobial activity against methicillin-resistant Staphylococcus aureus ATCC 33591 infected in human keratinocytes assessed as bacterial count per mg of cell protein at high extracellular compound concentration after 24 hrs. The class given is functional. In outline:
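Primary human skin keratinocytes were grown in defined keratinocyte serum-free medium, infected with a postphagocytosis inoculum of 1.5 × 10⁶ to 3.0 × 10⁶ CFU/mg cell protein, then exposed 24 h to increasing extracellular antibiotic concentrations. Change in log10 CFU/mg protein from the inoculum was fitted to a Hill equation with slope 1. E0 and Emax were extrapolated to infinitely low and high concentrations, in total drug mg/liter.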

Assay [21] deals with Staphylococcus aureus. Nature of the assay: Antimicrobial activity against Panton-valentine leucocidin-positive community-acquired methicillin-resistant Staphylococcus aureus N4042228 infected in human THP-1 cells assessed as change in bacterial count after 24 hrs. The class given is functional, organism-based. The conditions noted are these: N4042228, THP-1, 24 h. In outline:
as §1

Regarding `Nc1nc(/C(=N/O)C(=O)N[C@@H]2C(=O)N3C(C(=O)O)=C(/C=C4\CCN([C@@H]5CCNC5)C4=O)CS[C@H]23)ns1` [CEFTOBIPROLE], the EC50 was found to be 0.54 × MIC with Staphylococcus aureus [1]; 0.82 µg/mL (≈ 1.53 µM) with Staphylococcus aureus [5]; 0.77 ×MIC in the assay on Staphylococcus aureus [10]; 0.28 ×MIC with Staphylococcus aureus [16]; 0.28 ×MIC in the assay with Staphylococcus aureus [19]; 0.07 µg/mL (≈ 0.131 µM) in the assay on Staphylococcus aureus [21]. Further, the log10cfu was -1.02 in the assay with Staphylococcus aureus [2]; -1.02 with Staphylococcus aureus [3]; -1.05 in the assay on Staphylococcus aureus [4]; -1.04 in the assay on Staphylococcus aureus [7]; 2.89 in the assay on Staphylococcus aureus [8]; 2.6 in the assay with Staphylococcus aureus [9]. Besides, the log10cfu in the assay on Staphylococcus aureus [11] is recorded as -0.99; in the assay on Staphylococcus aureus [12], -0.9; with Staphylococcus aureus [13], -1.02; in the assay on Staphylococcus aureus [14], 2.57; in the assay with Staphylococcus aureus [15] it was -1.02; with Staphylococcus aureus [17], -1.21. In the assay with Staphylococcus aureus [20], the log10cfu was -1.14. The Activity with Staphylococcus aureus [6] and in the assay on Staphylococcus aureus [18] was 1.19 × MIC throughout.
